In the library only some 3.1% were active in any assay of this set; here they are far more common.
GPR7 antagonist – blocks human GPR7 receptor signaling; P48145; GPR7-expressing cells, fluorescence antagonist assay; inhibition, % at 4.4 µM; hit rate 1.1% among 290,000; AID 1861; in the data active = inhibition above about 16%, passing the limit was not always enough;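 also: cells stimulated with the agonist NPW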
Target sequence (P48145 whole entry, looked up): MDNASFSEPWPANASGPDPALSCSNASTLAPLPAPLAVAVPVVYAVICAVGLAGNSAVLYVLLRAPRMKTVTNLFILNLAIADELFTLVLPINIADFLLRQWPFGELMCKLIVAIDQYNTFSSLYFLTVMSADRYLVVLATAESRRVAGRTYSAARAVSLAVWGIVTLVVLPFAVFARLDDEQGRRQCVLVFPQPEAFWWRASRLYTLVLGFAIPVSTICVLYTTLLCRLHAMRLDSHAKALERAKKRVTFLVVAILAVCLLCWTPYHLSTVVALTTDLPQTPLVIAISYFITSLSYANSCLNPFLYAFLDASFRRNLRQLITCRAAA
OX1R antag-1 – antagonists of human orexin 1 receptor | O43613 | CHO/OX1R cells, Fluo-8 calcium fluorescence, orexin A | inhibition, % at 5 µM | hit rate 0.43% among 330,000 | AID 434989;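 active = inhibition above its plate's threshold, mean inhibition of all tested compounds on the plate plus 3 SD, cut at about 37% in these data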
GalR3 antagonist – blocks the human galanin receptor 3; O60755; HEK293 GalR3-CNG cAMP membrane potential fluorescence; galR3 body fused to GalR1 C-terminus; inhibition, % at 3 µM; hit rate 0.44% among 360,000;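 active = inhibition above the screen-wide average plus 3 SD, cut at about 13% in these data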;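 also: forskolin and galanin both at EC90 stimulate the cells; cAMP rise reported by CNG channel membrane potential dye signal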
OX1R antag-2 – antagonists of human orexin 1 receptor (OX1R) | inhibition, % at 6.6 µM | hit rate 1.8% among 330,000 | OX1R-expressing cells, FRET antagonist read-out | AID 485270; in the data active = inhibition mostly above about 38%, no sharp cut-off; inactive = mostly below about 40%
CHO parental Ca – signal in parental CHO cells, OX1R antagonist counter-screen. inhibition, % at 5.6 µM. AID 463079. parental CHO-K1, ATP-induced calcium, Fluo-8 fluorescence. hit rate 0.63% among 330,000;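 active = inhibition above that plate's mean sample inhibition plus 3 SD, cut at about 26% in these data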
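Test system: untransfected parental CHO cell line. Compound: one dose, 5.6 µM nominal. Detection: intracellular calcium via Fluo-8 no-wash fluorescent dye. Measure: % inhibition. Benchmarks: ATP-challenged DMSO wells low, unchallenged DMSO wells high.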
OX1R HTRF conf – confirmation of human orexin 1 receptor antagonists, HTRF format | hit rate 49% among 1,800 | inhibition, % at 6.6 µM | shares compounds with OX1R antag-2 | OX1R-expressing cells, HTRF antagonist assay | AID 492964; in the data active = inhibition above about 55%;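 also: CHO cells expressing OX1R stimulated with orexin A at about EC80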
CHO-K1 HTRF cnt – counter-screen for OX1R antagonists: effect in parental CHO-K1 cells; shares compounds with OX1R antag-2; AID 493232; HTRF counterscreen; inhibition, % at 6.6 µM; hit rate 48% among 1,800; in the data active = inhibition above about 17%
Of the large screens only hits and unclear results are named; the others gave an inactive call (follow-up assays come after a bar, where shown).

O=C(CNC(=O)c1cccs1)NCC(=O)OCC(=O)c1ccc([N+](=O)[O-])cc1	OX1R antag-2 103 | OX1R HTRF conf inactive | CHO-K1 HTRF cnt 43
O=C(COc1ccc(Nc2ccccc2)cc1)OCC(=O)N1CCCCC1	none
Cc1noc(C)c1NC(=O)N(C)C[C@@H]1Oc2c(NC(=O)c3ccncc3)cccc2C(=O)N([C@H](C)CO)C[C@@H]1C	none (no result: GPR7 antagonist)
Cc1ccc(C(=O)N/C(=C/c2ccc(-c3ccc([N+](=O)[O-])cc3)o2)C(=O)NCCCN(C)C)cc1	none (no result: GPR7 antagonist)
CN(CCO)c1cc(NCCCN2CCC(Cc3ccccc3)CC2)c2nonc2c1[N+](=O)[O-]	OX1R antag-2 85 | OX1R HTRF conf 63 | CHO-K1 HTRF cnt 47
CCOC(=O)c1c(C)oc2c1C(=O)c1ccccc1C2=O	OX1R antag-2 85.2 | OX1R HTRF conf 82.0 | CHO-K1 HTRF cnt 47.3
Cn1c2ccccc2c2cc(/C=N/NC(=O)c3ccc(N)cc3)ccc21	OX1R antag-2 88 | OX1R HTRF conf 88 | CHO-K1 HTRF cnt inactive
COc1ccccc1NC(=O)C1CCN(S(=O)(=O)c2ccc3c(c2)NC(=O)C(C)S3)CC1 (configuration not stated)	none
CC(=O)Nc1ccc2c3c(cccc13)C(=O)N(c1ccccc1)C2=O	OX1R antag-2 109.6 | OX1R HTRF conf inactive | CHO-K1 HTRF cnt 63.4
COc1ccc(-n2c(C)cc(/C=N/Nc3nnc(C)n3N)c2C)cc1	OX1R antag-2 108 | OX1R HTRF conf inactive | CHO-K1 HTRF cnt inactive
CC(=O)N1CCN(C(=O)COC(=O)c2oc3ccccc3c2C)CC1	none (no result: GPR7 antagonist)
CCc1nn(CCCC(=O)NCc2ccccc2Br)c(=O)c2cc3occc3n12	none
N#Cc1sc2nc(N3CCCCC3)c3c(c2c1N)CCCC3	none
Cc1nn(-c2ccccc2)c(C)c1/C=N/NC(=O)c1cc(-c2ccc(Br)s2)[nH]n1	none
C=CCn1c(SCC(=O)NCc2ccco2)nc2sc3c(c2c1=O)CCCC3	none
CCN(CC)CCCNC(=O)CCC(=O)NNc1nc2ccccc2c2nc(C)nn12	none
Cc1ccc(NC(=O)CN(C)S(=O)(=O)c2cccc3cccnc23)cc1F	none
NS(=O)(=O)c1ccc(N=Cc2c(O)c3ccccc3oc2=O)cc1	OX1R antag-2 77.3 | OX1R HTRF conf inactive | CHO-K1 HTRF cnt inactive
C=CCNC(=O)CCC(=O)NNc1nc2ccccc2c2nc(-c3ccccc3)nn12	OX1R antag-2 84.0 | OX1R HTRF conf 85.5 | CHO-K1 HTRF cnt inactive
COc1cc2c(cc1OC)-c1cc3ccc4c(c3c[n+]1CC2)OCO4	OX1R antag-2 79 | OX1R HTRF conf inactive | CHO-K1 HTRF cnt 75
COc1cc(/C=C/CNC[C@H]2O[C@@H](n3cnc4c(=O)[nH]c(N)nc43)[C@H](O)[C@@H]2O)ccc1O	none (no result: GPR7 antagonist, OX1R antag-1, OX1R antag-2, CHO parental Ca)
N#Cc1cccn1-c1nccc(-c2cccs2)n1	OX1R antag-2 87 | OX1R HTRF conf 75 | CHO-K1 HTRF cnt inactive
N#CC1=C(N)Oc2cc(O)ccc2C1c1ccncc1 (configuration not stated)	OX1R antag-2 110.8 | OX1R HTRF conf inactive | CHO-K1 HTRF cnt inactive
CC(C)NC(=O)c1ccc2c(c1)S(=O)(=O)c1ccccc1C2=O	OX1R antag-2 153 | OX1R HTRF conf inactive | CHO-K1 HTRF cnt 63
Cc1c(N2C(=O)/C(=C/c3ccc(N(C)C)cc3)N(C)C2=S)c(=O)n(-c2ccccc2)n1C	none (no result: GPR7 antagonist, OX1R antag-1, OX1R antag-2, CHO parental Ca)
NC(Cc1ccc(O)cc1)C(=O)NN=Cc1ccccc1O (configuration not stated)	none (no result: GPR7 antagonist, OX1R antag-1, OX1R antag-2, CHO parental Ca)
CCN1C(=O)/C(=C/N(C(C)=O)c2ccccc2)N(c2ccccc2)C1=S	OX1R antag-2 82 | OX1R HTRF conf inactive | CHO-K1 HTRF cnt inactive
COc1ccc(C(=O)Oc2cccc(Nc3ncnc4ccccc34)c2)cc1OC	OX1R antag-2 84 | OX1R HTRF conf inactive | CHO-K1 HTRF cnt inactive
C[C@@H](C(=O)Nc1ccc2ccccc2c1)[C@@H]1C[C@@]1(C)[C@@H](NC(=O)c1ccccc1)c1ccccc1	none
CCc1nc2ccc(C(=O)Nc3ccc(OC)c(OC)c3)cn2c1N(C)Cc1cccs1	none (no result: GPR7 antagonist, OX1R antag-1, OX1R antag-2, CHO parental Ca)
